{
  "source": "ChEMBL document CHEMBL1143381",
  "about": "(J Med Chem, 2009)",
  "key": {"K562 [1]": {"test_system": "K562", "experiment": "Cytotoxicity against human doxorubicin-sensitive K562 cells after 72 hrs by MTT assay", "format": "functional, cell-based", "details": "K562, 72 h", "how_it_was_run": "(§1)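 MTT assay: cells seeded at 3000/well with doxorubicin (0.001–0.1 µM in K562; 0.1–10 µM in K562/DOX), alone or with modulator, for 72 h at 37 °C. Doxorubicin IC50 is the 50% drop in MTT conversion versus untreated cells, read from plots. RF is the IC50 without modulator divided by the IC50 with modulator. Values are mean ± SE of ≥3 runs, or mean of two runs, in quadruplicate cultures.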"}, "K562 [2]": {"test_system": "K562", "experiment": "Cytotoxicity against human doxorubicin-resistant K562 cells expressing Pgp after 72 hrs by MTT assay", "format": "functional, cell-based", "details": "K562, 72 h", "how_it_was_run": "as §1"}, "K562 [3]": {"test_system": "K562", "experiment": "Reversal of P-glycoprotein-mediated multidrug resistance in human anthracycline-resistant K562 cells assessed as drug level causing 50% increase in nuclear concentration of pirarubicin by spectrofluorimetry", "format": "cell-based", "how_it_was_run": "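K562/DOX cells were grown in RPMI 1640 with 10% FCS at 37 °C, 5% CO2, and kept resistant by a monthly 3-day exposure to 400 nM doxorubicin. Cultures were started at 5 × 10^5 cells/mL and used 24 h later. Pirarubicin uptake was followed as fluorescence decrease at 590 nm (ex 480 nm) in 2 mL buffer at 37 °C.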"}, "K562 [4]": {"test_system": "K562", "experiment": "Cytotoxicity against human doxorubicin-resistant K562 cells expressing Pgp assessed as cell viability by trypan blue exclusion assay", "format": "functional"}, "K562 [5]": {"test_system": "K562", "experiment": "Potentiation of doxorubicin-induced growth inhibition in human doxorubicin-resistant K562 cells expressing Pgp at 1 uM after 72 hrs by MTT assay", "format": "functional, cell-based", "how_it_was_run": "as §1"}, "K562 [6]": {"test_system": "K562", "experiment": "Potentiation of doxorubicin-induced growth inhibition in human doxorubicin-resistant K562 cells expressing Pgp at 3 uM after 72 hrs by MTT assay", "format": "functional, cell-based", "how_it_was_run": "as §1"}},
  "note": "The source made the active and inactive calls. The rule behind the calls is not given here.",
  "data": [
    {"smiles": "COc1cccc2c1C(=O)c1c(O)c3c(c(O)c1C2=O)C[C@@](O)(C(=O)CO)C[C@@H]3O[C@H]1C[C@H](N)[C@H](O)[C@H](C)O1", "note": "[DOXORUBICIN]", "values": [
      {"measurement": "IC50", "setting": "K562 [1]", "value": 0.032, "unit": "µM"},
      {"measurement": "IC50", "setting": "K562 [2]", "value": 2.84, "unit": "µM"}
    ]},
    {"smiles": "COc1ccc(C(C#N)(CCCNCc2c3ccccc3cc3ccccc23)C(C)C)cc1OC", "note": "(configuration not stated)", "values": [
      {"measurement": "Activity", "setting": "K562 [3]", "value": 0.05, "unit": "µM"}
    ]},
    {"smiles": "COc1cc(C(=O)OCCCN(C)CCCOC(=O)c2c3ccccc3cc3ccccc23)cc(OC)c1OC", "values": [
      {"measurement": "Activity", "setting": "K562 [3]", "value": 0.6, "unit": "µM"}
    ]},
    {"smiles": "COc1ccc(CCN(C)CCCC(C#N)(c2ccc(OC)c(OC)c2)C(C)C)cc1OC", "note": "(configuration not stated)", "values": [
      {"measurement": "Activity", "setting": "K562 [4]", "value": ">95", "unit": "%"},
      {"measurement": "Activity", "setting": "K562 [5]", "value": "Active"},
      {"measurement": "Activity", "setting": "K562 [6]", "value": "Active"}
    ]}
  ]
}
